Measured values reported in PubChem BioAssay.
Activity calls are given as the source filed them. Rule as the data show it, unless noted: active = inhibition above about 30%; inactive = the rest.

Assays:
[1] = HUVEC growth inhibition – cell-based, human, primary screen (AID 575;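 active = viability at or below 30% in both replicate assays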;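 also: 100% = median of untreated cell wells with 0.1% DMSO on each plate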); settings: HUVEC proliferation, CellTiter-Glo luminescence, 72 h; at 10 µM; stronger effect = lower value
Method in brief: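 System – primary HUVEC, no more than 12 passages · Medium – Low-serum (2% FBS) EBM, supplemented · Times – 72 h exposure, 37 °C, 5% CO2, 30 min RT equilibration · Measured by – luminescent ATP assay · Read-out – % viability relative to median vehicle-well signal on each plate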

[2] = growth inhibitors of H69AR lung tumor, primary screen, human, duplicate replicates (AID 580;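 active = viability at or under a set limit in both replicates, limit being median viability minus 3 SD, cut at about 48% in these data, passing the limit was not always enough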;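 also: 100% = mean luminescence of untreated wells and 0% = no signal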); settings: H69AR lung tumor cells viability, ATP luminescence, 72 h; at 10 µM; stronger effect = lower value
[3] = reversal of MRP1-mediated doxorubicin resistance, pilot screen, H69AR cells, doxorubicin co-treatment (AID 601;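 active = viability loss from added drug above about 55%, and viability with drug at most 40%, in both replicates, limit read from the data, passing the limit was not always enough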); settings: CellTiter-Glo, 72 h, at 10 µM; for differential viability (reversal): stronger effect = higher value
[4] = 384-well plate pilot, post-Golgi transport modulator project, inhibition of yeast transport mutant growth (AID 636; in the data active = inhibition above about 31%); settings: absorbance 615 nm, about 18 h, stronger effect = higher value
[5] = growth suppression of yeast trafficking mutant, preliminary HTS, modulators of trafficking downstream of Golgi apparatus project, 1536-format plate, OD 615 nm (AID 637); settings: yeast transport mutant growth, absorbance 615 nm, 18 h; stronger effect = higher value
[6] = H69AR cells + 2 uM doxorubicin, measured here: viability with 2 uM doxorubicin, stronger effect = lower value
[7] = H69AR cells, compound alone cytotoxicity

SMILES | viability [1] | viability [2] | differential viability (reversal) ([3]; H69AR cells + 2 uM doxorubicin) | viability [3, 6] [%] | viability [3, 7] [%] | inhibition [4] | inhibition [5]
Cc1cc(NC(=O)CCC(=O)N(CC2CCCO2)C(C(=O)NC2CCCC2)c2ccccc2C)no1 (configuration not stated) | 86.4% (inactive) | 96.7% (inactive) | 13.5% (inactive) | 83.2 | 96.7 | -2.11% (inactive) | 5.4% (inactive)
Nc1nnc(SCC(=O)N2CCN(c3ccccc3)CC2)n1-c1ccccc1 | 80.6% (inactive) | 90% (inactive) | 7.97% (inactive) | 82.1 | 90 | -0.78% (inactive) | 2.06% (inactive)
CCOC(=O)C1CCCn2c1nc1sc3c(c1c2=O)CCCC3 (configuration not stated) | 86.1% (inactive) | 89.1% (inactive) | -9.13% (inactive) | 98.3 | 89.1 | 0.27% (inactive) | -4.6% (inactive)
CC(=O)Nc1ccc(S(=O)(=O)N2CCN(Cc3ccncc3)CC2)cc1 | 90.7% (inactive) | 109% (inactive) | 18.1% (inactive) | 90.5 | 109 | -5.13% (inactive) | 1.59% (inactive)
Cn1cnc2c1c(=O)n(Cc1cccc(Br)c1)c(=O)n2C | 90.3% (inactive) | 86.9% (inactive) | 4.32% (inactive) | 82.6 | 86.9 | -4% (inactive) | 5.24% (inactive)
Nc1nc(NCc2ccco2)nn1-c1ccccc1 | 98% (inactive) | 96.7% (inactive) | 15.7% (inactive) | 80.9 | 96.7 | -7.07% (inactive) | 6.03% (inactive)
CCN(CC)CCNC(=O)C1CCN(S(=O)(=O)N2CCCCC2)CC1 | 100% (inactive) | 94.8% (inactive) | 0.23% (inactive) | 94.6 | 94.8 | -3.82% (inactive) | 0.32% (inactive)
Cc1ccnc(NS(=O)(=O)c2ccc(N=CC3=C(O)CC(C)(C)CC3=O)cc2)n1 | 102% (inactive) | 97.1% (inactive) | -0.37% (inactive) | 97.5 | 97.1 | 0.92% (inactive) | -5.4% (inactive)
CC1=C(C#N)C(c2ccc3ncccc3c2)C(C#N)=C(C)N1 | 86.2% (inactive) | 97% (inactive) | -1.7% (inactive) | 98.7 | 97 | -4.74% (inactive) | 0% (inactive)
CCC(C)(C)n1nnnc1C(c1ccccc1OC)N1CCSCC1 (configuration not stated) | 99.6% (inactive) | 90% (inactive) | 7.71% (inactive) | 82.3 | 90 | -0.78% (inactive) | -4.76% (inactive)
COc1cccc(-c2nc(-c3ccc(NC(=O)Cc4ccccc4OC)cc3)no2)c1 | 85.3% (inactive) | 90.6% (inactive) | 12.8% (inactive) | 77.8 | 90.6 | 9.09% (inactive) | -0.95% (inactive)
CCn1cnc2cc(NCc3cccc(OC)c3O)ccc21 | 99.3% (inactive) | 92.3% (inactive) | 5.97% (inactive) | 86.3 | 92.3 | -4.47% (inactive) | 0.32% (inactive)
CN1CCN(C(=O)c2ccccc2N(Cc2ccccc2)S(C)(=O)=O)CC1 | 93.3% (inactive) | 91.6% (inactive) | 6.72% (inactive) | 84.9 | 91.6 | -6.1% (inactive) | -6.35% (inactive)
CCS(=O)(=O)N1CCCC(C(=O)NCCc2ccc(OC)c(OC)c2)C1 (configuration not stated) | 101% (inactive) | 104% (inactive) | 9.14% (inactive) | 94.5 | 104 | 1.07% (inactive) | -0.95% (inactive)
Cn1c(=O)c(NC(=O)c2ccccc2)c2n(c1=S)CCCCC2 | 104% (inactive) | 90.8% (inactive) | -6.87% (inactive) | 97.6 | 90.8 | -2.99% (inactive) | 3.65% (inactive)
CC(C)CC(OC(=O)c1cccs1)C(=O)NCc1ccco1 (configuration not stated) | 103% (inactive) | 80.6% (inactive) | -0.4% (inactive) | 81 | 80.6 | -7.6% (inactive) | -4.13% (inactive)
CCN1CCN(Cc2ccccc2NC(=O)Nc2ccc(C)cc2)CC1 | 89.7% (inactive) | 98% (inactive) | 11.2% (inactive) | 86.8 | 98 | -5.92% (inactive) | -0.16% (inactive)
Cn1cccc1C(=O)NC(=O)CSc1nnc(C2CC2)n1-c1ccccc1 | 102% (inactive) | 85.7% (inactive) | -7.28% (inactive) | 93 | 85.7 | -1.17% (inactive) | -0.63% (inactive)
CC(C(N)=O)N1C(=O)C2C3C=CC(C3)C2C1=O (configuration not stated) | 85.1% (inactive) | 106% (inactive) | 10.4% (inactive) | 95.2 | 106 | -1.6% (inactive) | -2.22% (inactive)
CCOc1ccccc1N(CC(=O)N1CCOCC1)S(=O)(=O)c1ccccc1 | 108% (inactive) | 99% (inactive) | 1.18% (inactive) | 97.8 | 99 | 2.8% (inactive) | -4.76% (inactive)
Cc1nc(SCC(=O)NCc2ccco2)c2c(C)c(C)sc2n1 | 81.7% (inactive) | 86.6% (inactive) | 15.1% (inactive) | 71.4 | 86.6 | -2.86% (inactive) | -0.79% (inactive)

SMILES | viability [1] | viability [2] | differential viability (reversal) ([3]; H69AR cells + 2 uM doxorubicin) | viability [3, 6] [%] | viability [3, 7] [%] | inhibition [4] | inhibition [5]
CCOC(=O)c1ccc(NC(=O)N2CCN(CCc3ccccc3)CC2)cc1 | 91.7% (inactive) | 101% (inactive) | 10.2% (inactive) | 90.4 | 101 | -2.11% (inactive) | -0.32% (inactive)
CC(=O)CC(=O)Nc1ccccc1NC(C)=O | 105% (inactive) | 101% (inactive) | 8.12% (inactive) | 93.2 | 101 | -2.86% (inactive) | 1.43% (inactive)
Cc1nnc(SCC(=O)Nc2nccs2)s1 | 95.7% (inactive) | 93% (inactive) | 1.75% (inactive) | 91.3 | 93 | -6.67% (inactive) | -2.22% (inactive)
C#CCN1C(=O)C(O)(CC(=O)c2cc(OC)ccc2OC)c2ccccc21 (configuration not stated) | 78.6% (inactive) | 38.7% (active) | -16.8% (inactive) | 55.5 | 38.7 | -4.8% (inactive) | 1.9% (inactive)
O=C1CC(c2ccccc2)CC(O)=C1C=NCCCN1CCOCC1 (configuration not stated) | 100% (inactive) | 100% (inactive) | 5.34% (inactive) | 95 | 100 | -1.05% (inactive) | -3.49% (inactive)
COc1ccc(C2C3=C(OC(C)=O)c4ccccc4C3=Nc3c2c(=O)n(C)c(=O)n3C)cc1 (configuration not stated) | 65.4% (inactive) | 74.1% (inactive) | 0.425% (inactive) | 73.7 | 74.1 | -4% (inactive) | 0.79% (inactive)
COC(=O)c1cccc(NC(=O)CSc2nnc(COc3ccccc3)n2C)c1 | 102% (inactive) | 101% (inactive) | 13.7% (inactive) | 87 | 101 | -4.27% (inactive) | 2.22% (inactive)
N=c1sc2ccccc2n1-c1ccccc1 | 102% (inactive) | 89% (inactive) | 6.59% (inactive) | 82.4 | 89 | -3.12% (inactive) | 3.33% (inactive)
COc1ccc(C(=O)Nc2ccc(S(=O)(=O)Nc3nccnc3OC)cc2)cc1OC | 97.4% (inactive) | 99.6% (inactive) | 11% (inactive) | 88.6 | 99.6 | 1.69% (inactive) | 4.6% (inactive)
Cc1ccccc1Cn1nc(C)c(NC(=O)c2noc3c2CCCC3)c1C | 75.7% (inactive) | 97.3% (inactive) | 2.39% (inactive) | 95 | 97.3 | -3.12% (inactive) | -10.3% (inactive)
O=C(CSc1nnc(-c2ccccc2)o1)N1CCN(c2ccccc2)CC1 | 89.9% (inactive) | 98.3% (inactive) | 3.54% (inactive) | 94.8 | 98.3 | -4.53% (inactive) | 1.75% (inactive)
Cc1ccnc(NC(=O)Nc2ccc(F)cc2)c1 | 99.9% (inactive) | 104% (inactive) | 12.9% (inactive) | 91.2 | 104 | -2.08% (inactive) | -8.41% (inactive)
COc1ccccc1NC1=NC2(CCCC2)N=C(N)N1 | 91.3% (inactive) | 99.7% (inactive) | 8.79% (inactive) | 90.9 | 99.7 | -2.6% (inactive) | 3.02% (inactive)
CCOC(=O)CC(C#N)c1cn(C)c2ccccc12 (configuration not stated) | 86.6% (inactive) | 88% (inactive) | -4.15% (inactive) | 92.2 | 88 | -6.58% (inactive) | -4.6% (inactive)
Cn1c(Cc2cccs2)nnc1SCC(=O)N1CCc2ccccc21 | 94.1% (inactive) | 84.3% (inactive) | -9.72% (inactive) | 94 | 84.3 | -0.66% (inactive) | -8.1% (inactive)
COc1cccc(Oc2ccc(N)cc2)c1 | 74.9% (inactive) | 74.8% (inactive) | -6.83% (inactive) | 81.7 | 74.8 | 0% (inactive) | -3.33% (inactive)
O=C(CCN1CCN(CCO)CC1)Nc1ccc(OCc2ccccc2)cc1 | 76.5% (inactive) | 88.9% (inactive) | 6.03% (inactive) | 82.9 | 88.9 | -2.6% (inactive) | -6.67% (inactive)
CN(C)S(=O)(=O)c1cccc(C(=O)Nc2cccnc2)c1 | 83.9% (inactive) | 89.5% (inactive) | 7.48% (inactive) | 82 | 89.5 | -4.93% (inactive) | 1.43% (inactive)
O=C(NC1=NCCS1)c1nc(-c2ccccc2)n(-c2ccccc2)n1 | 70.4% (inactive) | 101% (inactive) | 8.75% (inactive) | 92.1 | 101 | -3.73% (inactive) | 0.63% (inactive)
Cc1nc(SCC(=O)c2c[nH]c3ccccc23)n[nH]1 | 81.1% (inactive) | 95.9% (inactive) | 14.5% (inactive) | 81.4 | 95.9 | -7.5% (inactive) | -0.32% (inactive)
